# Screening data as filed in PubChem.
# A selection: hits, their analogues and other compounds. The true share with any hit is near 2.5%.
# FGF22 binding: binders of human FGF22 protein, primary screen, FGF22 synaptogenesis inhibitor project, biophysical, thermal shift, single point; Fibroblast growth factor 22 (Homo sapiens), Q9HCT0; recombinant FGF22 thermal shift, SYPRO orange fluorescence; percent of sucrose octasulfate shift, DMSO zero; activity (Tm shift, normalised), % at 9.99 µM; hit rate 1.5% among 340,000; AID 651658, 2012;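 active = mean Tm shift, scaled 0 neutral to 100 positive control, at about 1.3% or above, every replicate too, limit read from the data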
# E-sel inducer: E-selectin induction in HUVECs, primary screen, imaging, HUVEC, immunofluorescence imaging, single point; activation, % at 7.58 µM; AID 686992, 2013; hit rate 0.37% among 260,000; normalized: neutral wells 0, TNF-alpha wells 100;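 active = mean E-selectin-positive cell signal at least 10% of the positive control, reached in at least 60% of replicates, without over 20% cell loss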
#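 Material: HUVEC primary endothelial cells; Amount: 3,000 cells per well; Dosing: single concentration; Medium: EGM-2 growth medium on 0.1% gelatin-coated wells; Read-out basis: percent E-selectin-positive cells; Signal: immunofluorescence imaging; Control set: TNF-alpha, DMSO.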
# miR122 inh: miR-122 Renilla sensor signal increase in Huh7, primary screen, miR-122 inhibitor project, cell-based, single point, plate reader | Huh7 miR-122 Renilla luciferase sensor, 48 h; neutral wells = 0, positive control = 100 | activation (reporter increase), % at 12.5 µM | hit rate 0.3% among 340,000 | AID 602342, 2012;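 active = mean replicate activation score at least 90 and every replicate individually at or above 90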;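 also: higher luciferase means less miR-122 activity so hits act as miR-122 inhibitors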
# SIRT5 inh: SIRT5 desuccinylase inhibitors, primary screen, biochemical, fluorescence imaging, single point, set 5 | NAD-dependent protein deacylase sirtuin-5, mitochondrial (Homo sapiens), Q9NXA8 | Purified SirT5, succinyl-peptide AMC, trypsin-coupled fluorescence | inhibition, % at 15 µM | hit rate 1.1% among 330,000 | AID 652115, 2013; in the data active = inhibition above about 15%
# Target sequence (Q9NXA8 whole entry, looked up): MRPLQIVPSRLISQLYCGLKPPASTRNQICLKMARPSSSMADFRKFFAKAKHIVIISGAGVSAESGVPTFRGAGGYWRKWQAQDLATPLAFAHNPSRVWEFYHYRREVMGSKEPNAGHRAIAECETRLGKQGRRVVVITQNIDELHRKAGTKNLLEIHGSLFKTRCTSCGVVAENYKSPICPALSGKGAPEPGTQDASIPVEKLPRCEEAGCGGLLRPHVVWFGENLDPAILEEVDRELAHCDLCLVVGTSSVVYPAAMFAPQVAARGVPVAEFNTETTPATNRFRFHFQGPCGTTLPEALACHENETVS
# S100A4 inh HTS: inhibitors of S100A4-myosin IIA peptide binding, primary screen, biochemical, fluorescence polarization, TAMRA-MyoIIA peptide. Protein S100-A4 (Homo sapiens), P26447. inhibition, % at 10.7 µM. hit rate 0.14% among 360,000;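 active = mean inhibition of at least 70% across replicates, with every replicate also reaching that level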
# Target sequence (P26447 whole entry, looked up): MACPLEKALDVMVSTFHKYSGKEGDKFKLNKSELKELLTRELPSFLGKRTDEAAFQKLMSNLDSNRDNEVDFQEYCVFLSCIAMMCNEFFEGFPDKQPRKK
#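 Compound dosing: one dose per compound; test system: human S100A4 monomer with TAMRA-labelled myosin IIA peptide; probe or stimulus: TAMRA-labelled myosin IIA heavy-chain peptide probe, 5 nM; medium: HEPES buffer with Ca2+, pH 7.2; schedule: 5 min incubation before reading; benchmarks: neutral control DMSO, positive control TFP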
# Hits are given with their value; – = inactive; · = not tested or not shown; ! = a repeat was not active.
SMILES,FGF22 binding,E-sel inducer,miR122 inh,SIRT5 inh,S100A4 inh HTS
COc1cc(CNC(=O)Nc2nc(C(N)c3ccccc3)cs2)cc(OC)c1OC (stereo not given),–,–,–,21,–
C[C@H]1CN([C@@H](C)CO)C(=O)c2cc(C#CC3CC3)cnc2O[C@H]1CN(C)C(=O)Nc1ccccc1,–,–,–,–,–
Cc1cccc(C(=O)NCC(=O)N2CCN(c3ccc(Cl)cc3)CC2)c1,–,–,·,–,–
CCCNC(=O)Nc1ccc2c(c1)OC[C@@H](C)N(C(=O)C1CCCCC1)C[C@@H](C)[C@H](OC)CN(C)C2=O,–,–,–,–,–
CCCNC(=O)[C@H]1[C@H](CO)[C@H]2Cn3c(ccc(-c4ccccc4OC)c3=O)[C@H]2N1S(C)(=O)=O,·,–,·,–,–
Cc1ccc(S(=O)(=O)Nc2ccc3c(c2)CC(=O)N([C@H](C)CO)C[C@@H](C)[C@@H](CN(C)CC2CCCCC2)O3)cc1,–,·,–,–,–
CCOC(=O)C1(CCOc2ccccc2)CCN(Cc2nccn2CC)CC1,–,·,·,–,–
Cc1ccc(-n2c(C)nnc2SCC(=O)NNC(=O)c2ccco2)cc1,44.0,·,·,–,–
Cc1cccc(NS(=O)(=O)c2cccc(C(=O)N3CCCCCCC3)c2)c1,–,·,162.7,–,–
COc1ccc(CNC(=O)O[C@@H]2C[C@H]3C(=O)N(c4ccccc4)C(=O)[C@H]3[C@@]3(CN(S(=O)(=O)c4ccc(C)cc4)C[C@H]3C)[C@@H]2O)cc1OC,–,–,–,–,–
COc1ccc(S(=O)(=O)N(C)C[C@@H]2Oc3c(NC(=O)Nc4ccccc4)cccc3C(=O)N([C@@H](C)CO)C[C@@H]2C)cc1,·,–,–,·,·
O=C(NC[C@H]1[C@@H](c2ccccc2)[C@@H](CO)N1C(=O)C1CC1)NC1CCCC1,–,–,–,–,–
CCCc1ccc(OCC(=O)Nc2cc(S(=O)(=O)CC)ccc2O)cc1,44,·,–,·,–
C[C@@H]1CN([C@H](C)CO)C(=O)c2cc(NC(=O)Nc3ccccc3)ccc2O[C@@H]1CN(C)C(=O)Nc1ccc(C(F)(F)F)cc1,–,–,–,–,–
CCCC#Cc1ccc2c(c1)O[C@H](CN(C)C(=O)Nc1ccccc1F)[C@@H](C)CN([C@H](C)CO)S2(=O)=O,–,–,–,21,–
O=C(COC(=O)c1ccc(Br)o1)NCc1ccc(F)cc1,27.2,·,·,–,–
C[C@H]1CN([C@@H](C)CO)S(=O)(=O)c2ccc(-c3cccc(C#N)c3)cc2O[C@H]1CN(C)C(=O)Nc1cc(F)ccc1F,–,–,–,–,–
Cc1cc(C)cc(N(C(=O)c2csnn2)C(C(=O)NC(C)(C)C)c2ccccn2)c1 (stereo not given),–,·,·,25.9,–
COc1ccccc1C(=O)NC(=O)CSc1cccc[n+]1[O-],44,·,·,–,–
C[C@H](O)C#Cc1ccc([C@@H]2[C@@H](CO)N3CCCCN(CC4CC4)C[C@H]23)cc1,–,–,–,–,–
CCCC(=O)Nc1ccc2c(c1)OC[C@H](C)NC[C@H](C)[C@H](OC)CN(C)C2=O,–,–,·,–,100.9
CO/N=C/C(C#N)=C/c1ccc(OC)cc1,44,·,–,–,–
C[C@@H]1CCCCO[C@H](CN(C)C(=O)CCC(F)(F)F)[C@H](C)CN([C@H](C)CO)C(=O)c2cc(NS(=O)(=O)c3ccccc3)ccc2O1,–,–,–,–,–
COc1ccc(S(=O)(=O)N(C)C[C@@H]2OCCCC[C@@H](C)Oc3ccc(NS(=O)(=O)c4ccc(F)cc4)cc3C(=O)N([C@@H](C)CO)C[C@H]2C)cc1,–,–,–,20.8,–
Cc1ccc(S(=O)(=O)Nc2ccc3c(c2)CC(=O)N([C@H](C)CO)C[C@H](C)[C@@H](CN(C)S(=O)(=O)c2c(C)noc2C)O3)cc1,–,–,–,15.8,–
COc1ccc(NC(=O)N(C)C[C@H]2Oc3ncc(C#CCN(C)C)cc3C(=O)N([C@@H](C)CO)C[C@@H]2C)cc1,–,–,–,22,–
CCOc1ccc(NC(=O)c2sc(NC(C)=O)c(C(=O)OC)c2C)cc1,43.0,·,–,–,–
